In brackets after ≈: the same amount, converted by molar mass.
Assays:
Type in all cases: functional
Details in all cases: read-out: ED50 (the source's name)
MCF7 = experiment: Cytotoxicity against human MCF7 cells expressing ER
Summary of the method: (§1)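 SRB growth-inhibition assay. Cells grown in RPMI-1640 with 25 mM HEPES, 0.25% sodium bicarbonate, 10% FBS and 100 µg/mL kanamycin. Freshly trypsinized cells seeded at 1500-7500 per well, with compound added from DMSO-diluted stock. After 3 days, attached cells fixed with cold 50% TCA, stained with 0.4% SRB, dye solubilized, A562 read. ED50 = concentration reducing growth 50%, mean of ≥3 independent determinations.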

MDA-MB-231 = experiment: Cytotoxicity against human MDA-MB-231 cells lacking ER; summary of the method: as §1
A-431 = experiment: Cytotoxicity against human A431 cells; summary of the method: as §1
SW-620 = experiment: Cytotoxicity against human SW620 cells; summary of the method: as §1
ZR-75-1 = experiment: Cytotoxicity against human ZR-75-1 cells expressing ER; summary of the method: as §1
SK-BR-3 = experiment: Cytotoxicity against human SK-BR-3 cells expressing HER2 and lacking ER; summary of the method: as §1
KB = experiment: Cytotoxicity against human KB cells; summary of the method: as §1
Hs-578T = experiment: Cytotoxicity against human HS 587-T cells lacking ER; summary of the method: as §1

Row | Structure (SMILES) | EC50 (MCF7) [µg/mL] | EC50 (MDA-MB-231) [µg/mL] | EC50 (A-431) [µg/mL] | EC50 (SW-620) [µg/mL] | EC50 (ZR-75-1) [µg/mL] | EC50 (SK-BR-3) [µg/mL] | EC50 (KB) [µg/mL] | EC50 (Hs-578T) [µg/mL]
1 | CCc1cccc2c1ccc1c3occc3c(=O)oc21 | > 10 | > 10 |  |  |  |  |  | 
2 | O=c1oc2c3ccccc3ccc2c2occc12 | > 20 | 10.5 (≈ 44.4 µM) |  |  |  |  |  | 
3 | Cc1cccc2c1ccc1c3occc3c(=O)oc21 | 5.5 (≈ 22 µM) |  | 8.3 (≈ 33.2 µM) | > 10 | > 10 | 8.5 (≈ 34 µM) | > 10 | 
4 | CCc1cccc2c1ccc1c3occ(C)c3c(=O)oc21 | 0.45 (≈ 1.62 µM) | 13.5 (≈ 48.5 µM) | > 10 | > 10 | 0.18 (≈ 0.647 µM) | 0.1 (≈ 0.359 µM) | > 10 | 10 (≈ 35.9 µM)
5 | Cc1cccc2c1ccc1c3occ(C)c3c(=O)oc21 | 0.6 (≈ 2.27 µM) | 10 (≈ 37.8 µM) | > 10 | > 10 | 0.25 (≈ 0.946 µM) | 0.18 (≈ 0.681 µM) | > 10 | 16 (≈ 60.5 µM)
6 | COc1cc2c3occ(C)c3c(=O)oc2c2ccccc12 | 5 (≈ 17.8 µM) |  | 9.5 (≈ 33.9 µM) | 9 (≈ 32.1 µM) | > 10 | 8.6 (≈ 30.7 µM) | > 10 | 
7 | Cc1coc2c1c(=O)oc1c3ccccc3ccc21 | 4 (≈ 16 µM) | 10.3 (≈ 41.2 µM) |  |  | 4 (≈ 16 µM) |  |  | 7.5 (≈ 30 µM)
8 | Cc1coc2c1c(=O)oc1c3ccccc3c(Cl)cc21 | 5 (≈ 17.6 µM) |  | 8 (≈ 28.1 µM) | > 10 | 8.6 (≈ 30.2 µM) | 4.5 (≈ 15.8 µM) | > 10 | 
9 | O=c1oc2c3ccccc3c(Cl)cc2c2occc12 | 7 (≈ 25.9 µM) |  | > 10 | > 10 | > 10 | > 10 | > 10 | 
10 | COc1cc2c3occc3c(=O)oc2c2ccccc12 | 3.4 (≈ 12.8 µM) |  | 9.5 (≈ 35.7 µM) | 4 (≈ 15 µM) | 8.5 (≈ 31.9 µM) | 4 (≈ 15 µM) | 9.5 (≈ 35.7 µM) | 
11 | O=c1oc2c(ccc3ccccc32)c2c1C(O)CO2 (stereo not drawn) | 12.5 (≈ 49.2 µM) |  |  |  |  |  |  | 
12 | CC/C(=C(\c1ccccc1)c1ccc(OCCN(C)C)cc1)c1ccccc1 [TAMOXIFEN] | 5 (≈ 13.5 µM) | 8.5 (≈ 22.9 µM) | 7 (≈ 18.8 µM) | 4 (≈ 10.8 µM) | 3.6 (≈ 9.69 µM) | 5 (≈ 13.5 µM) | 9 (≈ 24.2 µM) | 7 (≈ 18.8 µM)

— ChEMBL document CHEMBL1146885, “Antitumor agents. 254. Synthesis and biological evaluation of novel neo-tanshinlactone analogues as potent anti-breast cancer agents” (2006)
